The sample as a whole holds a higher share of hits than the screen did.
NALP1 inh: inhibitors of NALP1 inflammasome in yeast | S. cerevisiae NALP1/ASC/caspase-1 growth, X-gal OD620, 72 h | inhibition, % at 10 µM | 280,000 tested, 0.61% active; in the data active = inhibition mostly above about 24%, no sharp cut-off; inactive = mostly below about 32%
PolyA inhibitor: yeast polyadenylation inhibition; 300,000 tested, 0.02% active; S. cerevisiae SKY197-pL101 polyadenylation reporter, beta-gal luminescence; efflux-impaired pdr1/pdr3 knockout yeast; score 100 = 6 SD above DMSO; activity score, % at 12 µM;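 active = lowest replicate activity score at least 50, where 100 means six control SD above control mean; inconclusive = lowest score under 50 but half or more replicates reach 50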;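 also: yeast exposed to compound for 9 h at 30 °C; higher score means more reporter readthrough which indicates perturbed polyadenylation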
NLRP3 yeast inh: inhibitors of NALP3 inflammasome in yeast; Yeast reconstituted NLRP3/ASC/caspase-1, beta-gal luminescence, 24 h; inhibition, % at 10 µM; 330,000 tested, 0.39% active; AID 2825;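 active = inhibition of 50% or more; inactive = inhibition below 50%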
L major viab: reduces viability of Leishmania major promastigotes; resazurin fluorescence viability; 200,000 tested, 9% active; inhibition, % at 10 µM; in the data active = inhibition above about 50%;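 also: promastigotes grown with compound for 44 hours at 28 °C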
T cruzi inh: blocks replication of Trypanosoma cruzi. T. cruzi beta-gal in NIH3T3, luminescence, 90 h. inhibition, % (concentration not given with the values). 300,000 tested, 1.4% active. AID 1885;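 active = mean inhibition across valid replicates above about 55%, limit read from the data; inconclusive = mean below that limit but half or more replicates reach it; inactive = mean below it, under half of replicates reach it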;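 also: signal also drops with host cell toxicity which is not excluded here; higher percent means less beta-gal luminescence so fewer parasites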
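System: NIH/3T3 fibroblasts plus reporter T. cruzi. Medium: DMEM plus 2% FBS. Probe or stimulus: 5000 reporter trypomastigotes per well. Compound: single 50 nL compound addition per well in DMSO. Incubation: co-culture of at least 90 h after 3 h attachment. Detection: GalScreen β-gal luminescence, detergent lysis, 60 min. Evaluation: parasite load inhibition, %.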
Calb FLC: C. albicans growth modulation with fluconazole | C. albicans CaCi-2 + fluconazole, Alamar Blue growth, 48 h | growth inhibition, % (concentration not given with the values) | 300,000 tested, 0.57% active | AID 1979;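 active = growth inhibition above about 58% in most replicates, limit read from the data, passing the limit was not always enough; inconclusive = exactly half the replicates above a set limit; inactive = most replicates below a set limit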;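 also: all wells also contain fluconazole at 8 µg/ml as a sub-toxic cotreatment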
Numbers stand for hits; – = inactive; ? = inconclusive; · = no result given.

SMILES | NALP1 inh | PolyA inhibitor | NLRP3 yeast inh | L major viab | T cruzi inh | Calb FLC
c1cnc2ccc(C(c3nnnn3C3CCCCC3)N3CCN4CCCC4C3)cc2c1 (stereo not given) | – | – | – | 72.3 | – | –
Cc1cc(-c2cc(-c3ccc(Cl)cc3)nc(N)c2C#N)co1 | – | – | – | 62.3 | · | –
Cc1noc(/C=C/c2ccccc2F)c1S(=O)(=O)N1CCC(C(=O)N2CCN(C)CC2)CC1 | – | – | – | · | – | –
CC(CN1CCCCC1)OC(=O)C(C)(c1ccccc1)c1ccccc1 (stereo not given) | – | – | – | 100 | – | –
FC(F)(F)c1cccc(Cc2noc(CN3CCC(c4ccncc4)CC3)n2)c1 | – | – | – | 98.4 | – | ?
CCN1C(=O)C(CC(=O)Nc2ccc(OC)cc2)N(CCc2ccc(OC)cc2)C1=S (stereo not given) | – | – | – | – | – | –
Cc1ccc(C)c(NC(=O)CN(C)C(=O)COc2ncnc3sccc23)c1 | – | – | – | 58 | – | –
Cc1c(Cl)cccc1NC(=S)NC1CCN(Cc2ccccc2)CC1 | – | – | – | 86 | – | –
Cc1cc(C)n2nc(-c3ccsc3-n3c(C)ccc3C)cc2n1 | – | – | – | – | 55 | –
CC1=C(C)/C(=N\OS(=O)(=O)c2ccc(C)cc2)C=CC1=O | – | · | · | 100.5 | · | ·
O=C(NCc1ccccc1)C1CCCN(C(=O)NCc2ccccc2)C1 (stereo not given) | – | – | – | · | – | –
S=C(Nc1ccccc1)Nc1nc2ccccc2n1CCOc1ccccc1 | – | – | – | 51.2 | – | 93.8
O=C(Nc1ccc(F)cc1F)c1ccc2c(c1)[nH]c(=O)n2Cc1ccc(F)cc1 | – | – | – | · | – | –
CCOC(=O)c1oc2c(CN3CCN(C)CC3)c(O)ccc2c(=O)c1-c1ccccc1OC | – | – | – | – | – | –
CN(C)CCCNc1cn[nH]c(=O)c1Cl | – | – | – | – | 70 | –
CC(=O)c1cnc(SCc2ccc(Cl)cc2)nc1C | – | – | – | – | – | –
CS(=O)(=O)c1ccccc1C(=O)Nc1ccc(-c2nc3ccccc3[nH]2)cc1 | – | – | – | · | – | –
Cc1cc(C)cc(OC(=O)COc2ccccc2C)c1 | – | – | – | · | – | –
Cc1ccc(C(=O)Nc2nc(-c3ccccc3)c(-c3ccccc3)o2)cc1 | – | – | – | – | 58.6 | –
COc1ccc2[nH]c(=O)c(CN(C(=O)c3ccco3)C3CCCCC3)cc2c1 | 26 | – | – | 94 | – | –
CC(C)CC1NC(=O)N(CC(=O)Nc2ccc(OC(F)F)cc2)C1=O (stereo not given) | · | · | – | · | · | ·
CSc1ccc(C(=S)N2CCN(CCO)CC2)cc1 | – | – | – | 74.7 | – | –
Cc1cc(C(=O)N/N=C/C=C/c2ccccc2)n[nH]1 | · | – | – | · | – | –
Cc1ccccc1NC(=S)NC1(C)CCS(=O)(=O)C1 (stereo not given) | – | – | – | 54 | – | ?
CC1CCN(CCOCCSc2ccc(Cl)cc2)CC1 | – | – | – | 93 | – | –
SMILES | NALP1 inh | PolyA inhibitor | NLRP3 yeast inh | L major viab | T cruzi inh | Calb FLC
O=C(CN1C(=O)NC(Cc2c[nH]c3ccccc23)C1=O)Nc1cccc(S(=O)(=O)N2CCCCCC2)c1 (stereo not given) | · | – | – | 64.3 | – | –
CCCOc1ccc(-c2nnn(CC(=O)c3c[nH]c4ccccc34)n2)cc1 | – | – | – | – | – | –
CC(C)(C)c1ccc(OCC(=O)N2CCN(c3ccccn3)CC2)cc1 | · | · | – | · | · | ·
Cc1ccc(N=Nc2ccc(O)c(P(=O)(c3ccccc3)c3ccccc3)c2)cc1 | – | – | – | · | – | –
COc1ccc([N+](=O)[O-])cc1NC(=O)Cn1ccc(C(F)(F)F)n1 | – | – | – | – | – | –
Cc1nn2c([nH]c(=O)c3ccccc32)c1C=O | – | – | – | – | – | 83
Cc1ccc(S(=O)(=O)CC#CCOC(=O)c2ccc([N+](=O)[O-])cc2)cc1 | – | – | – | 100 | – | –
CCOc1ccc2nc(N(CCN(CC)CC)C(=O)c3ccc([N+](=O)[O-])cc3)sc2c1 | – | – | – | – | 54.9 | –
O=C(Cn1nc2ccccc2n1)N/N=C/c1cc([N+](=O)[O-])ccc1O | – | – | – | – | – | ?
COc1ccccc1NC(=S)N1CCN(c2nc(-c3ccccc3)cs2)CC1 | – | – | – | – | – | –
CCN(CC)c1nc(N)c2c(N)nc(OC)cc2c1C#N | · | – | – | · | – | –
COc1cccc(C(c2nnnn2Cc2ccccc2)N2CCN(C(=O)c3ccco3)CC2)c1OC (stereo not given) | – | – | – | 79 | – | –
CC(Oc1ccc(C(C)(C)C)cc1)C(=O)NCC(c1ccco1)N1CCCC1 (stereo not given) | · | · | – | · | · | ·
CC(=O)OC1CCC2(C)C(COc3ccc4ccc(=O)oc4c3)C(C)(O)CCC2C1(C)C (stereo not given) | – | – | – | 99 | – | –
O=C(NCC(=O)N(c1ccccc1F)C(C(=O)NC1CCCC1)c1cccnc1)c1ccco1 (stereo not given) | – | – | – | · | – | –
O=C(c1ccco1)N1CCN(C(c2ccc(Cl)cc2)c2nnnn2Cc2ccccc2)CC1 (stereo not given) | – | – | – | 85 | – | –
Cc1ccc(S(=O)(=O)N(C)c2ccc(OCC(=O)Nc3nc4ccccc4s3)cc2)cc1 | – | – | – | 98.2 | – | –
OCC1(Cc2ccc(Cl)cc2)CCN(Cc2ccc3nsnc3c2)CC1 | – | – | – | 88 | – | –
CN(C)S(=O)(=O)N1CCC(CO)(Cc2cccc(C(F)(F)F)c2)CC1 | – | – | – | – | – | –
COCCn1c(=NC(=O)c2ccc3c(c2)OCO3)c(C#N)cc2c(=O)n3cccc(C)c3nc21 | – | – | · | – | – | –
CC1=Nc2ccccc2N=C(NC(=O)CN2CCN(c3ccccc3)CC2)C1c1ccccc1 (stereo not given) | – | – | – | – | 63 | –
CCCCCCC(=O)N(O)C1CC(=O)N(Cc2ccccc2)C1=O (stereo not given) | 47.0 | · | – | – | · | ·
CN1CCN(C(=O)CCN2C(=O)/C(=C\c3ccccc3F)SC2=S)CC1 | – | – | – | · | – | –
CCOC(=O)c1cnc2ccc(OCC)cc2c1NCCN1CCOCC1 | – | – | – | 55.5 | – | –
COC(=O)c1c(C)nn(-c2ccccc2)c1N | – | – | – | – | – | –
Cc1ccc(-c2cc(-c3ccc4c(c3)OCO4)c(C#N)c(N)n2)o1 | – | – | – | – | – | –
CCOC(=O)c1sc(Nc2nc3c(F)cccc3s2)cc1C | – | – | – | 78.1 | – | –
C/C=C/c1ccc(OCCCCNCc2ccco2)c(OC)c1 | – | – | – | 93 | – | –

Screening data: PubChem, several laboratories
